Laboratory results published in ChEMBL document CHEMBL3272093, “Antibacterial halogenoacetyl derivatives of amino acids and simple peptides” (1977).
Converted amounts (≈) assume the structure as drawn. The source made the active and inactive calls. The rule behind the calls is not given here.

system: Salmonella enterica subsp. enterica serovar Typhimurium; assay: Inhibition of Salmonella typhimurium DD-carboxypeptidase using UDP-N-acetylmuramyl-L-alanyl-meso-diaminopimeloyl-D-alanyl-D-alanine as substrate at 10 to 100 ug/ml
How it was run: (§1)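 Enzymes tested for release of D-alanine, measured with D-amino acid oxidase. Compounds assayed at 10 and 100 μg/mL. Substrates: Ac2-L-Lys-D-Ala-D-Ala for the Streptomyces R61 enzyme; UDP-N-acetylmuramyl-L-alanyl-meso-diaminopimeloyl-D-alanyl-D-alanine for the B. stearothermophilus and S. typhimurium enzymes.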

Structure (SMILES) | inhibition
O=C(CI)NCCC(=O)OCc1ccccc1 | inactive
C[C@@H](NC(=O)[C@@H](C)NC(=O)[C@H](CCCCN)NC(=O)CI)C(=O)O.O=C(O)C(F)(F)F | inactive
C[C@@H](NC(=O)[C@@H](C)NC(=O)[C@H](CCCCN)NC(=O)CBr)C(=O)O.O=C(O)C(F)(F)F | inactive
C[C@@H](NC(=O)CI)C(=O)N[C@H](C)C(=O)OC(C)(C)C | inactive
C[C@@H](NC(=O)[C@H](CCCCN1C(=O)c2ccccc2C1=O)NC(=O)CI)C(=O)N[C@H](CCC(=O)O)C(=O)O | inactive
CC(=O)NCCCC[C@H](NC(=O)CI)C(=O)N[C@H](C)C(=O)N[C@H](C)C(=O)O | inactive
O=C(O)CCCCNC(=O)[C@H](CCCCN1C(=O)c2ccccc2C1=O)NC(=O)CI | inactive
C[C@@H](NC(=O)[C@H](CCCCNC(=O)OC(C)(C)C)NC(=O)CBr)C(=O)OC(C)(C)C | inactive
C[C@@H](NC(=O)CI)C(=O)N[C@H](C)C(=O)OCc1ccccc1 | inactive
O=C(CI)NCC(=O)NCC(=O)OCc1ccccc1 | inactive
O=C(CI)NCC(=O)OCc1ccccc1 | inactive

Next, values leading:

inhibition | Structure (SMILES)
inactive | COC(=O)CCCCNC(=O)CI
inactive | C[C@@H](NC(=O)[C@H](CCCCN)NC(=O)CI)C(=O)O.O=C(O)C(F)(F)F
inactive | C[C@@H](NC(=O)CI)C(=O)OC(C)(C)C
inactive | C[C@@H](NC(=O)[C@H](CCCCNC(=O)OC(C)(C)C)NC(=O)CI)C(=O)N[C@H](C)C(=O)OC(C)(C)C
inactive | C[C@@H](NC(=O)[C@@H](C)NC(=O)CI)C(=O)O
inactive | C[C@@H](NC(=O)[C@H](CCCCNC(=O)OC(C)(C)C)NC(=O)CI)C(=O)OC(C)(C)C
inactive | C[C@@H](NC(=O)[C@H](CCCCN)NC(=O)CBr)C(=O)O.O=C(O)C(F)(F)F

system: Staphylococcus aureus; assay: Antibacterial activity against Staphylococcus aureus assessed as inhibition of growth after 18 hrs by broth culture method; type: functional
How it was run: (§2)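 Broth dilution in 0.5 mL Sensitivity Test Broth, inoculated with 0.2 mL of a 10^-4 dilution of an 18-h broth culture. MIC read after 18-h incubation as the lowest concentration preventing growth.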

Structure (SMILES) | MIC [µg/mL]
O=C(CI)NCCC(=O)OCc1ccccc1 | 7.5 (≈ 21.6 µM)
C[C@@H](NC(=O)[C@@H](C)NC(=O)[C@H](CCCCN)NC(=O)CI)C(=O)O.O=C(O)C(F)(F)F | > 500
C[C@@H](NC(=O)[C@@H](C)NC(=O)[C@H](CCCCN)NC(=O)CBr)C(=O)O.O=C(O)C(F)(F)F | > 500
C[C@@H](NC(=O)CI)C(=O)N[C@H](C)C(=O)OC(C)(C)C | 31 (≈ 80.7 µM)
C[C@@H](NC(=O)[C@H](CCCCN1C(=O)c2ccccc2C1=O)NC(=O)CI)C(=O)N[C@H](CCC(=O)O)C(=O)O | 250 (≈ 388 µM)
CC(=O)NCCCC[C@H](NC(=O)CI)C(=O)N[C@H](C)C(=O)N[C@H](C)C(=O)O | > 500
O=C(O)CCCCNC(=O)[C@H](CCCCN1C(=O)c2ccccc2C1=O)NC(=O)CI | > 500
C[C@@H](NC(=O)[C@H](CCCCNC(=O)OC(C)(C)C)NC(=O)CBr)C(=O)OC(C)(C)C | 62 (≈ 125 µM)
C[C@@H](NC(=O)CI)C(=O)N[C@H](C)C(=O)OCc1ccccc1 | 7.5 (≈ 17.9 µM)
O=C(CI)NCC(=O)NCC(=O)OCc1ccccc1 | 0.9 (≈ 2.31 µM)
O=C(CI)NCC(=O)OCc1ccccc1 | 7.5 (≈ 22.5 µM)

The next lines start with the values.

MIC [µg/mL] | Structure (SMILES)
3.7 (≈ 12.4 µM) | COC(=O)CCCCNC(=O)CI
> 500 | C[C@@H](NC(=O)[C@H](CCCCN)NC(=O)CI)C(=O)O.O=C(O)C(F)(F)F
31 (≈ 99 µM) | C[C@@H](NC(=O)CI)C(=O)OC(C)(C)C
250 (≈ 408 µM) | C[C@@H](NC(=O)[C@H](CCCCNC(=O)OC(C)(C)C)NC(=O)CI)C(=O)N[C@H](C)C(=O)OC(C)(C)C
500 (≈ 1520 µM) | C[C@@H](NC(=O)[C@@H](C)NC(=O)CI)C(=O)O
15 (≈ 27.7 µM) | C[C@@H](NC(=O)[C@H](CCCCNC(=O)OC(C)(C)C)NC(=O)CI)C(=O)OC(C)(C)C
> 500 | C[C@@H](NC(=O)[C@H](CCCCN)NC(=O)CBr)C(=O)O.O=C(O)C(F)(F)F

biological target: T1, D-alanyl-D-alanine carboxypeptidase DacA (Geobacillus stearothermophilus) (UniProt Q05523); assay: Inhibition of Bacillus stearothermophilus DD-carboxypeptidase using UDP-N-acetylmuramyl-L-alanyl-meso-diaminopimeloyl-D-alanyl-D-alanine as substrate at 10 to 100 ug/ml; how it was run: as §1
T1 sequence (whole entry): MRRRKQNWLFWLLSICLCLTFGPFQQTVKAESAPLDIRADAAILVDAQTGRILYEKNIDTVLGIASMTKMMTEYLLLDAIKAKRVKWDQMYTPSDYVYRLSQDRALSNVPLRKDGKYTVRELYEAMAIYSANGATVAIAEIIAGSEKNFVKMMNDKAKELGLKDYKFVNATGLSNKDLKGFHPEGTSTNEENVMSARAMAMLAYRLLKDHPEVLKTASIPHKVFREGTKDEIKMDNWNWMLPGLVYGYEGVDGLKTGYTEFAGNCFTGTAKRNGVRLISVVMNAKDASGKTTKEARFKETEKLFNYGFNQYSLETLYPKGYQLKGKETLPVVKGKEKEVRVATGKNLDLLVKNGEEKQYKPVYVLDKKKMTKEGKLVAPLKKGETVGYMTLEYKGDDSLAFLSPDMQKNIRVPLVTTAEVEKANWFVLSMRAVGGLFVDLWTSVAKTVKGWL

Structure (SMILES) | inhibition
O=C(CI)NCCC(=O)OCc1ccccc1 | inactive
C[C@@H](NC(=O)[C@@H](C)NC(=O)[C@H](CCCCN)NC(=O)CI)C(=O)O.O=C(O)C(F)(F)F | inactive
C[C@@H](NC(=O)[C@@H](C)NC(=O)[C@H](CCCCN)NC(=O)CBr)C(=O)O.O=C(O)C(F)(F)F | inactive
C[C@@H](NC(=O)CI)C(=O)N[C@H](C)C(=O)OC(C)(C)C | inactive
C[C@@H](NC(=O)[C@H](CCCCN1C(=O)c2ccccc2C1=O)NC(=O)CI)C(=O)N[C@H](CCC(=O)O)C(=O)O | inactive
CC(=O)NCCCC[C@H](NC(=O)CI)C(=O)N[C@H](C)C(=O)N[C@H](C)C(=O)O | inactive
O=C(O)CCCCNC(=O)[C@H](CCCCN1C(=O)c2ccccc2C1=O)NC(=O)CI | inactive
C[C@@H](NC(=O)[C@H](CCCCNC(=O)OC(C)(C)C)NC(=O)CBr)C(=O)OC(C)(C)C | inactive
C[C@@H](NC(=O)CI)C(=O)N[C@H](C)C(=O)OCc1ccccc1 | inactive
O=C(CI)NCC(=O)NCC(=O)OCc1ccccc1 | inactive
O=C(CI)NCC(=O)OCc1ccccc1 | inactive

Now from value to compound:

inhibition | Structure (SMILES)
inactive | COC(=O)CCCCNC(=O)CI
inactive | C[C@@H](NC(=O)[C@H](CCCCN)NC(=O)CI)C(=O)O.O=C(O)C(F)(F)F
inactive | C[C@@H](NC(=O)CI)C(=O)OC(C)(C)C
inactive | C[C@@H](NC(=O)[C@H](CCCCNC(=O)OC(C)(C)C)NC(=O)CI)C(=O)N[C@H](C)C(=O)OC(C)(C)C
inactive | C[C@@H](NC(=O)[C@@H](C)NC(=O)CI)C(=O)O
inactive | C[C@@H](NC(=O)[C@H](CCCCNC(=O)OC(C)(C)C)NC(=O)CI)C(=O)OC(C)(C)C
inactive | C[C@@H](NC(=O)[C@H](CCCCN)NC(=O)CBr)C(=O)O.O=C(O)C(F)(F)F

biological target: D-alanyl-D-alanine carboxypeptidase (Streptomyces sp. R61) (UniProt P15555); assay: Inhibition of Streptomyces R61 DD-carboxypeptidase using Ac2-L-Lys-D-Ala-D-Ala as substrate at 10 to 100 ug/ml; how it was run: as §1
Sequence (P15555 whole entry): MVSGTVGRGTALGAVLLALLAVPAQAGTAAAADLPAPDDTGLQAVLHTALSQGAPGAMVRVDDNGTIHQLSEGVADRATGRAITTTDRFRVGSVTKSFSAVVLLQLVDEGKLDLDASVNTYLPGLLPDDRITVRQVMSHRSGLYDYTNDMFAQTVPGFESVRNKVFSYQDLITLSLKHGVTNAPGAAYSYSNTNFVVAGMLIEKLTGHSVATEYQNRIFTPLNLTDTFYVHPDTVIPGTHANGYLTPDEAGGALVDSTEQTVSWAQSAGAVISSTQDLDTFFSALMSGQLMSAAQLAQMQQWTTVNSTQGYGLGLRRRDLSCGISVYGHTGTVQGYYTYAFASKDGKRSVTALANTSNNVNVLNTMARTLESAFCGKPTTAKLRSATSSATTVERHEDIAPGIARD

Structure (SMILES) | inhibition
O=C(CI)NCCC(=O)OCc1ccccc1 | inactive
C[C@@H](NC(=O)[C@@H](C)NC(=O)[C@H](CCCCN)NC(=O)CI)C(=O)O.O=C(O)C(F)(F)F | inactive
C[C@@H](NC(=O)[C@@H](C)NC(=O)[C@H](CCCCN)NC(=O)CBr)C(=O)O.O=C(O)C(F)(F)F | inactive
C[C@@H](NC(=O)CI)C(=O)N[C@H](C)C(=O)OC(C)(C)C | inactive
C[C@@H](NC(=O)[C@H](CCCCN1C(=O)c2ccccc2C1=O)NC(=O)CI)C(=O)N[C@H](CCC(=O)O)C(=O)O | inactive
CC(=O)NCCCC[C@H](NC(=O)CI)C(=O)N[C@H](C)C(=O)N[C@H](C)C(=O)O | inactive
O=C(O)CCCCNC(=O)[C@H](CCCCN1C(=O)c2ccccc2C1=O)NC(=O)CI | inactive
C[C@@H](NC(=O)[C@H](CCCCNC(=O)OC(C)(C)C)NC(=O)CBr)C(=O)OC(C)(C)C | inactive
C[C@@H](NC(=O)CI)C(=O)N[C@H](C)C(=O)OCc1ccccc1 | inactive
O=C(CI)NCC(=O)NCC(=O)OCc1ccccc1 | inactive
O=C(CI)NCC(=O)OCc1ccccc1 | inactive

The next lines start with the values.

inhibition | Structure (SMILES)
inactive | COC(=O)CCCCNC(=O)CI
inactive | C[C@@H](NC(=O)[C@H](CCCCN)NC(=O)CI)C(=O)O.O=C(O)C(F)(F)F
inactive | C[C@@H](NC(=O)CI)C(=O)OC(C)(C)C
inactive | C[C@@H](NC(=O)[C@H](CCCCNC(=O)OC(C)(C)C)NC(=O)CI)C(=O)N[C@H](C)C(=O)OC(C)(C)C
inactive | C[C@@H](NC(=O)[C@@H](C)NC(=O)CI)C(=O)O
inactive | C[C@@H](NC(=O)[C@H](CCCCNC(=O)OC(C)(C)C)NC(=O)CI)C(=O)OC(C)(C)C
inactive | C[C@@H](NC(=O)[C@H](CCCCN)NC(=O)CBr)C(=O)O.O=C(O)C(F)(F)F

system: Escherichia coli; assay: Antibacterial activity against Escherichia coli assessed as inhibition of growth after 18 hrs by broth culture method; type: functional; how it was run: as §2

Structure (SMILES) | MIC [µg/mL]
O=C(CI)NCCC(=O)OCc1ccccc1 | 500 (≈ 1440 µM)
C[C@@H](NC(=O)[C@@H](C)NC(=O)[C@H](CCCCN)NC(=O)CI)C(=O)O.O=C(O)C(F)(F)F | > 500
C[C@@H](NC(=O)[C@@H](C)NC(=O)[C@H](CCCCN)NC(=O)CBr)C(=O)O.O=C(O)C(F)(F)F | > 500
C[C@@H](NC(=O)CI)C(=O)N[C@H](C)C(=O)OC(C)(C)C | > 500
C[C@@H](NC(=O)[C@H](CCCCN1C(=O)c2ccccc2C1=O)NC(=O)CI)C(=O)N[C@H](CCC(=O)O)C(=O)O | > 500
CC(=O)NCCCC[C@H](NC(=O)CI)C(=O)N[C@H](C)C(=O)N[C@H](C)C(=O)O | > 500
O=C(O)CCCCNC(=O)[C@H](CCCCN1C(=O)c2ccccc2C1=O)NC(=O)CI | > 500
C[C@@H](NC(=O)[C@H](CCCCNC(=O)OC(C)(C)C)NC(=O)CBr)C(=O)OC(C)(C)C | > 500
C[C@@H](NC(=O)CI)C(=O)N[C@H](C)C(=O)OCc1ccccc1 | > 500
O=C(CI)NCC(=O)NCC(=O)OCc1ccccc1 | 62 (≈ 159 µM)
O=C(CI)NCC(=O)OCc1ccccc1 | 125 (≈ 375 µM)

Now from value to compound:

MIC [µg/mL] | Structure (SMILES)
7.5 (≈ 25.1 µM) | COC(=O)CCCCNC(=O)CI
> 500 | C[C@@H](NC(=O)[C@H](CCCCN)NC(=O)CI)C(=O)O.O=C(O)C(F)(F)F
> 500 | C[C@@H](NC(=O)CI)C(=O)OC(C)(C)C
500 (≈ 816 µM) | C[C@@H](NC(=O)[C@H](CCCCNC(=O)OC(C)(C)C)NC(=O)CI)C(=O)N[C@H](C)C(=O)OC(C)(C)C
> 500 | C[C@@H](NC(=O)[C@@H](C)NC(=O)CI)C(=O)O
> 500 | C[C@@H](NC(=O)[C@H](CCCCNC(=O)OC(C)(C)C)NC(=O)CI)C(=O)OC(C)(C)C
> 500 | C[C@@H](NC(=O)[C@H](CCCCN)NC(=O)CBr)C(=O)O.O=C(O)C(F)(F)F
